Measured values taken from ChEMBL document CHEMBL4028818, “Tricyclic 4,4-dimethyl-3,4-dihydrochromeno[3,4-d]imidazole derivatives as microsomal prostaglandin E2 synthase-1 (mPGES-1) inhibitors: SAR and in vivo efficacy in hyperalgesia pain model” (Bioorg Med Chem Lett, 2017).

Experiments:
Type in all cases: cell-based
[1] = biological target: T1, Prostaglandin E synthase (Homo sapiens) (UniProt O14684); assay: Inhibition of recombinant human mPGES-1 expressed in CHO cells assessed as reduction in PGE2 formation at 10 uM using PGH2 a substrate preincubated for 10 mins followed by substrate addition measured after 1 min relative to control
T1 sequence (whole entry): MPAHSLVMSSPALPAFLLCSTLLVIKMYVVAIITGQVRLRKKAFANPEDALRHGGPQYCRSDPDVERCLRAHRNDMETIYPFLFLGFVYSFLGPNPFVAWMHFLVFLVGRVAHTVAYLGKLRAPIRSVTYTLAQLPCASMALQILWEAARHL
In short: (§1)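 mPGES-1 enzyme inhibition. % inhibition values are means of two experiments in duplicate. IC50 values were derived from graphs of at least two experiments in duplicate.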

[2] = biological target: T1, Prostaglandin E synthase (Homo sapiens); assay: Inhibition of recombinant human mPGES-1 expressed in CHO cells assessed as reduction in PGE2 formation at 1 uM using PGH2 a substrate preincubated for 10 mins followed by substrate addition measured after 1 min relative to control; in short: as §1
Prostaglandin E synthase [3] = biological target: T2, Prostaglandin E synthase (Homo sapiens, UniProt O14684); assay: Inhibition of recombinant human mPGES-1 expressed in CHO cells assessed as reduction in PGE2 formation using PGH2 a substrate preincubated for 10 mins followed by substrate addition measured after 1 min; in short: as §1
T2 sequence (O14684 whole entry): T1 sequence (whole entry)

Prostaglandin E synthase [4] = biological target: T2, Prostaglandin E synthase; assay: Inhibition of mPGES-1 in human A549 cells assessed as decrease in IL1beta induced PGE2 release preincubated for 30 mins followed by IL-1beta addition after 16 to 20 hrs by HTRF method

Structure (SMILES)	inhibition [1] [%]	inhibition [2] [%]	IC50 (Prostaglandin E synthase [3]) [nM]	IC50 (Prostaglandin E synthase [4]) [nM]
CC1(C)Oc2cc(C(=O)Nc3ccc(C(F)(F)F)cc3)ccc2-c2[nH]c(-c3c(F)cccc3Cl)nc21	92.9	86.7	252	
CC1(C)Oc2cc(C#Cc3ccccc3Cl)ccc2-c2nc(-c3c(F)cccc3Cl)[nH]c21			64.7	
CC1(C)Oc2nc(C#Cc3ccccc3C(F)(F)F)ccc2-c2nc(-c3c(F)cccc3Cl)[nH]c21			407	
CC1(C)Oc2cc(Br)ccc2-c2[nH]c(-c3c(F)cccc3Cl)nc21	94.1	40.8		
Cc1cnc(C#Cc2ccc3c(c2)OC(C)(C)c2[nH]c(-c4c(F)cccc4Cl)nc2-3)s1			465	
CC1(C)Oc2cc(C#Cc3ccncc3F)ccc2-c2nc(-c3c(F)cccc3Cl)[nH]c21			641	
CC1(C)Oc2cc(Cl)ccc2-c2[nH]c(-c3c(Br)cccc3Br)nc21	89	74	325	
CC1(C)Oc2cc(C#Cc3ccccc3)ccc2-c2nc(-c3c(F)cccc3Cl)[nH]c21			83	
CC1(C)Oc2nc(C#Cc3c(F)cccc3C(F)(F)F)ccc2-c2nc(-c3c(F)cccc3Cl)[nH]c21	76	75		
CC1(C)Oc2cc(C#Cc3ccccc3C(F)(F)F)ccc2-c2nc(-c3c(Cl)cncc3Cl)[nH]c21			81.3	
CC1(C)Oc2cc(C(=O)Nc3ccc(Cl)c(F)c3)ccc2-c2[nH]c(-c3c(F)cccc3Cl)nc21	84.5	83.5	187	
CC1(C)Oc2cc(C(=O)Nc3cccc(C(F)(F)F)c3)ccc2-c2[nH]c(-c3c(F)cccc3Cl)nc21	83.6	70.4		
CC1(C)Oc2cc(-c3nc(C4CC4)no3)ccc2-c2[nH]c(-c3c(F)cccc3Cl)nc21	98.6	89		
CC1(C)Oc2cc(-c3nc4ccccc4[nH]3)ccc2-c2nc(-c3c(F)cccc3Cl)[nH]c21	75.5	12.2		
CC1(C)Oc2nc(C#Cc3cc(C(F)(F)F)ccc3Cl)ccc2-c2nc(-c3c(F)cccc3Cl)[nH]c21	63	65		
Cc1csc(NC(=O)c2ccc3c(c2)OC(C)(C)c2nc(-c4c(F)cccc4Cl)[nH]c2-3)n1	67.2	52.8		
CC1(C)Oc2cc(C(=O)NC3CCCCC3)ccc2-c2nc(-c3c(F)cccc3Cl)[nH]c21	68	56		
CC1(C)Oc2cc(Br)ccc2-c2[nH]c(-c3c(Br)cccc3Br)nc21	92	68.6	710	
CC1(C)Oc2cc(C#Cc3ccc(C(F)(F)F)cc3)ccc2-c2[nH]c(-c3c(F)cccc3Cl)nc21			61.8	
CC1(C)Oc2cc(C#Cc3ccc(C(F)(F)F)cn3)ccc2-c2nc(-c3c(F)cccc3Cl)[nH]c21			320	
CC1(C)Oc2cc(I)ccc2-c2[nH]c(-c3c(F)cccc3Cl)nc21	84.2	44.3		
CC1(C)Oc2cc(-c3ccc(C(F)(F)F)cc3)ccc2-c2[nH]c(-c3c(F)cccc3Cl)nc21	83.3	81.4	191	
CC1(C)Oc2cc(-c3ccc(Cl)cc3)ccc2-c2[nH]c(-c3c(F)cccc3Cl)nc21	94.8	76		
CC1(C)Oc2cc(C#Cc3ccc(C(F)(F)F)cc3Cl)ccc2-c2nc(-c3c(F)cncc3Cl)[nH]c21			73.9	
CC1(C)Oc2cc(-c3ccc(OC(F)(F)F)cc3)ccc2-c2[nH]c(-c3c(F)cccc3Cl)nc21	86.9	70.1		
CC1(C)Oc2cc(C#Cc3cncnc3)ccc2-c2nc(-c3c(F)cccc3Cl)[nH]c21			797	
CC1(C)Oc2cc(C#Cc3ccccc3C(F)(F)F)ccc2-c2nc(-c3c(F)cncc3Cl)[nH]c21			170	

The next lines start with the values.

inhibition [1] [%]	inhibition [2] [%]	IC50 (Prostaglandin E synthase [3]) [nM]	IC50 (Prostaglandin E synthase [4]) [nM]	Structure (SMILES)
		28.2		CC1(C)Oc2cc(C#Cc3ccc(C(F)(F)F)cc3Cl)ccc2-c2nc(-c3c(F)cccc3Cl)[nH]c21
		11.8	267	CC1(C)Oc2cc(C#Cc3ccccc3OC(F)(F)F)ccc2-c2[nH]c(-c3c(C#N)cccc3C#N)nc21
		15.6	693	CC1(C)Oc2cc(C#Cc3ccccc3C(F)(F)F)ccc2-c2[nH]c(-c3c(F)cccc3Cl)nc21
		39.2		CC1(C)Oc2cc(C#Cc3cccc(Cl)c3)ccc2-c2nc(-c3c(F)cccc3Cl)[nH]c21
		3.89	1200	CC1(C)Oc2cc(C#Cc3cc(C(F)(F)F)ccc3Cl)ccc2-c2nc(-c3c(C#N)cccc3C#N)[nH]c21
		38.2		CC1(C)Oc2cc(C#Cc3ccc(Cl)cc3)ccc2-c2nc(-c3c(F)cccc3Cl)[nH]c21
		25	461	CC1(C)Oc2cc(C#Cc3cc(C(F)(F)F)ccc3F)ccc2-c2nc(-c3c(F)cccc3Cl)[nH]c21
		24.8	984	CC1(C)Oc2cc(C#Cc3ccccc3)ccc2-c2[nH]c(-c3c(C#N)cccc3C#N)nc21
		7.76	2830	CC1(C)Oc2cc(C#Cc3ccc(Cl)cc3C(F)(F)F)ccc2-c2nc(-c3c(F)cccc3Cl)[nH]c21
		11.2		CC1(C)Oc2cc(C#Cc3c(Cl)cccc3Cl)ccc2-c2nc(-c3c(F)cccc3Cl)[nH]c21
		12.7	836	CC1(C)Oc2cc(C#Cc3c(F)cccc3C(F)(F)F)ccc2-c2nc(-c3c(C#N)cccc3C#N)[nH]c21
		21	706	CC1(C)Oc2cc(C#Cc3cc(F)ccc3C(F)(F)F)ccc2-c2[nH]c(-c3c(F)cccc3Cl)nc21
		19.9	578	CC1(C)Oc2cc(C#Cc3ccccc3OC(F)(F)F)ccc2-c2[nH]c(-c3c(F)cccc3Cl)nc21
		33.1		CC1(C)Oc2cc(C#Cc3cc(C(F)(F)F)ccc3Cl)ccc2-c2nc(-c3c(Cl)cncc3Cl)[nH]c21
		12.7	2320	CC1(C)Oc2cc(C#Cc3cc(Cl)ccc3Cl)ccc2-c2nc(-c3c(C#N)cccc3C#N)[nH]c21
		29.6	1250	CC1(C)Oc2cc(C#Cc3ccc(F)c(C(F)(F)F)c3)ccc2-c2nc(-c3c(F)cccc3Cl)[nH]c21
		31.5		CC1(C)Oc2cc(C#Cc3cc(F)ccc3C(F)(F)F)ccc2-c2nc(-c3c(Cl)cncc3Cl)[nH]c21
		9.3	1420	CC1(C)Oc2cc(C#Cc3cc(Cl)ccc3Cl)ccc2-c2[nH]c(-c3c(F)cccc3Cl)nc21
		29.3		CC1(C)Oc2cc(C#Cc3cccc(C(F)(F)F)c3)ccc2-c2nc(-c3c(F)cccc3Cl)[nH]c21
		12.3	691	CC1(C)Oc2cc(C#Cc3c(F)cccc3C(F)(F)F)ccc2-c2[nH]c(-c3c(F)cccc3Cl)nc21
		35.5		CC1(C)Oc2cc(C#Cc3cccc(Cl)c3Cl)ccc2-c2nc(-c3c(F)cccc3Cl)[nH]c21
